ChEMBL document CHEMBL3865794, “Novel securinine derivatives as topoisomerase I based antitumor agents” (Eur J Med Chem, 2016)

Tests used:
[1] = Growth inhibition of human A549 cells after 72 hrs by MTT assay; assay type: functional, cell-based
Outline: (§1)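 Cells seeded at 5 × 10³ per well and incubated overnight in medium with 10% FBS. Medium then replaced with fresh medium containing compound at […] for 72 h. MTT (5 mg/mL stock, 20 µL per well) added for 4 h at 37 °C, formazan dissolved in DMSO, absorbance read at 570 nm. Each dose run in parallel triplicate. IC50 taken from mean absorbance versus concentration curves.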

[2] = Growth inhibition of human HepG2 cells after 72 hrs by MTT assay; assay type: functional, cell-based; outline: as §1
[3] = Growth inhibition of human SH-SY5Y cells after 72 hrs by MTT assay; assay type: functional, cell-based; outline: as §1
[4] = target: T1, DNA topoisomerase 1 (Homo sapiens) (UniProt P11387); assay: Inhibition of DNA topoisomerase 1 (unknown origin) assessed as reduction in relaxation of supercoiled pBR322 plasmid DNA at 100 uM incubated for 30 mins by agarose gel electrophoresis relative to control
T1 sequence (whole entry): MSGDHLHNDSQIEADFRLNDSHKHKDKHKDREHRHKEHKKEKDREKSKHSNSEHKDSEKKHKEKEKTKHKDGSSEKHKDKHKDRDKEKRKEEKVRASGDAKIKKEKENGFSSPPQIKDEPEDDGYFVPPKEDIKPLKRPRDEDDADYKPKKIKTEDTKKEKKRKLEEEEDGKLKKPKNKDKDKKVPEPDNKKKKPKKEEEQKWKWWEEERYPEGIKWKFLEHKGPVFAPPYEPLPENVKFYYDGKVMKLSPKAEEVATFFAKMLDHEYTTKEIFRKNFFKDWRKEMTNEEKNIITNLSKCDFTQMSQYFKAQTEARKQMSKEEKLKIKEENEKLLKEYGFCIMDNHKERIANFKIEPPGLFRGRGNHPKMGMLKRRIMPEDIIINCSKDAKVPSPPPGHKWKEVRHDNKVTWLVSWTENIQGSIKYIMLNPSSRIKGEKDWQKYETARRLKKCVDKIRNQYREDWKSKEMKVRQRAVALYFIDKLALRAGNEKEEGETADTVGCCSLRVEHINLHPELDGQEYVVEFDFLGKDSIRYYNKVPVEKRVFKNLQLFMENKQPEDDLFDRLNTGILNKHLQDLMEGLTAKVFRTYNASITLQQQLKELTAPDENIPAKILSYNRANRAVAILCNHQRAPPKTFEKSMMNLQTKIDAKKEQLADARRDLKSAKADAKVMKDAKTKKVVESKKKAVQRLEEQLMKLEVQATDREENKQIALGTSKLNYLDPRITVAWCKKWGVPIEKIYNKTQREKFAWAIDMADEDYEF
Outline: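 Supercoiled pBR322 DNA incubated with Topo I in the presence or absence of compound for 30 min at 37 °C. Reaction stopped with dye solution of bromophenol blue, xylene cyanol and glycerol. Products run on 1% agarose in 1× TAE for 40 min, then EB-stained and UV-imaged. Inhibition rate derived from gel gray-scale analysis relative to control. Camptothecin served as positive control.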

[5] = Growth inhibition of human HeLa cells after 72 hrs by MTT assay; assay type: functional, cell-based; outline: as §1

Row | SMILES | IC50 ([1]; a549) | IC50 ([2]; hepg2) | IC50 ([3]; sh-sy5y) | IC50 ([1]; Homo sapiens, A549, 72 h) | IC50 ([2]; Homo sapiens, HepG2, 72 h) | inhibition [4] | IC50 ([5]; Homo sapiens, HeLa, 72 h) | IC50 ([3]; Homo sapiens, SH-SY5Y, 72 h) | IC50 ([5]; hela)
1 | O=C1O[C@@]23C[C@@H](C=CC2=C1C(O)c1ccc(Br)cc1)N1CCCC[C@@H]13 (stereo in doubt; 4a-4-b) | 6.3 µM | 14.1 µM | 22.3 µM | – | – | – | – | – | –
2 | Cc1ccc(C(O)C2=C3C=C[C@@H]4C[C@@]3(OC2=O)[C@H]2CCCCN42)cc1 (some centres not stated) | – | – | – | 8.81 µM | 7.09 µM | 27.1% | 9.07 µM | 15.1 µM | –
3 | O=C1O[C@@]23C[C@@H](C=CC2=C1C(O)c1ccccc1Cl)N1CCCC[C@@H]13 (some centres not stated) | – | – | – | 7.01 µM | 9.16 µM | 42.4% | 10.4 µM | 19.9 µM | –
4 | O=C1O[C@@]23C[C@@H](C=CC2=C1C(O)c1cccc(Cl)c1)N1CCCC[C@@H]13 (some centres not stated) | – | – | – | 11.1 µM | 17.8 µM | 35.3% | 15.6 µM | 27.8 µM | –
5 | N#Cc1ccc(C(O)C2=C3C=C[C@@H]4C[C@@]3(OC2=O)[C@H]2CCCCN42)cc1 (stereo in doubt; 4a-5-a) | 6.2 µM | 14.1 µM | 18.9 µM | – | – | – | – | – | 13.1 µM
6 | N#Cc1cccc(C(O)C2=C3C=C[C@@H]4C[C@@]3(OC2=O)[C@H]2CCCCN42)c1 (some centres not stated) | – | – | – | 7.08 µM | 17.9 µM | 34.7% | 15.6 µM | 24.9 µM | –
7 | O=C1O[C@@]23C[C@@H](C=CC2=C1C(O)c1cccc(F)c1)N1CCCC[C@@H]13 (some centres not stated) | – | – | – | 8.01 µM | 16.1 µM | 34.9% | 16.8 µM | 27.1 µM | –
8 | O=C1O[C@@]23C[C@@H](C=CC2=C1C(O)c1ccc(C(F)(F)F)cc1)N1CCCC[C@@H]13 (stereo in doubt; 4a-6-b) | 3.01 µM | 2.57 µM | 8.62 µM | – | – | – | – | – | 9.08 µM
9 | CSc1ccc(C(O)C2=C3C=C[C@@H]4C[C@@]3(OC2=O)[C@H]2CCCCN42)cc1 (some centres not stated) | – | – | – | 9.05 µM | 16.7 µM | 30.9% | 17.8 µM | 21 µM | –
10 | O=C1O[C@@]23C[C@@H](C=CC2=C1C(O)c1ccc(Br)cc1)N1CCCC[C@@H]13 (stereo in doubt; 4a-4-a) | 6.24 µM | – | 22.4 µM | – | – | – | – | – | 12.8 µM
11 | O=C1O[C@@]23C[C@@H](C=CC2=C1C(O)c1ccccc1[N+](=O)[O-])N1CCCC[C@@H]13 (some centres not stated) | – | – | – | 3.91 µM | 6.78 µM | 40.6% | 8.11 µM | 8.69 µM | –
12 | O=C1O[C@@]23C[C@@H](C=CC2=C1C(O)c1ccccc1F)N1CCCC[C@@H]13 (some centres not stated) | – | – | – | 6.89 µM | 10.1 µM | 42.3% | 13 µM | 22 µM | –
13 | O=C1O[C@@]23C[C@@H](C=CC2=C1C(O)c1ccc(O)cc1)N1CCCC[C@@H]13 (some centres not stated) | – | – | – | 6.99 µM | 17.1 µM | 31.8% | 18.9 µM | 23 µM | –
14 | N#Cc1ccc(C(O)C2=C3C=C[C@@H]4C[C@@]3(OC2=O)[C@H]2CCCCN42)cc1 (stereo in doubt; 4a-5) [listing 1 of 2 here] | – | – | – | – | – | 45.7% | – | – | –
15 | O=C1O[C@@]23C[C@@H](C=CC2=C1C(O)c1ccc(F)cc1)N1CCCC[C@@H]13 (stereo in doubt; 4a-2-a) | 4.95 µM | 10 µM | 19.1 µM | – | – | – | – | – | 12.8 µM
16 | COc1ccc(C(O)C2=C3C=C[C@@H]4C[C@@]3(OC2=O)[C@H]2CCCCN42)cc1 (some centres not stated) | – | – | – | 10 µM | 17.8 µM | 31.6% | 10 µM | 22.5 µM | –

Row | SMILES | IC50 ([1]; a549) | IC50 ([2]; hepg2) | IC50 ([3]; sh-sy5y) | IC50 ([1]; Homo sapiens, A549, 72 h) | IC50 ([2]; Homo sapiens, HepG2, 72 h) | inhibition [4] | IC50 ([5]; Homo sapiens, HeLa, 72 h) | IC50 ([3]; Homo sapiens, SH-SY5Y, 72 h) | IC50 ([5]; hela)
17 | O=C1O[C@@]23C[C@@H](C=CC2=C1C(O)c1ccc(Cl)cc1)N1CCCC[C@@H]13 (stereo in doubt; 4a-3) [listing 1 of 2 here] | – | – | – | 6.21 µM | 13 µM | – | 13 µM | 20 µM | –
18 | O=C1O[C@@]23C[C@@H](C=CC2=C1C(O)c1ccc(Cl)cc1)N1CCCC[C@@H]13 (stereo in doubt; 4a-3-b) | 6.2 µM | – | 19.9 µM | – | – | – | – | – | 12.5 µM
19 | O=C1O[C@@]23C[C@@H](C=CC2=C1C(O)c1ccc(Cl)cc1)N1CCCC[C@@H]13 (stereo in doubt; 4a-3-a) | 6.18 µM | 13.1 µM | 20.1 µM | – | – | – | – | – | 12.5 µM
20 | O=C1O[C@@]23C[C@@H](C=CC2=C1C(O)c1cccc([N+](=O)[O-])c1)N1CCCC[C@@H]13 (some centres not stated) | – | – | – | 4.04 µM | 6.77 µM | 36.2% | 9.98 µM | 8.7 µM | –
21 | O=C1O[C@@]23C[C@@H](C=CC2=C1C(O)c1ccc(F)cc1)N1CCCC[C@@H]13 (stereo in doubt; 4a-2) [listing 1 of 2 here] | – | – | – | 5.01 µM | 10.1 µM | – | 12.8 µM | 19.8 µM | –
22 | N#Cc1ccccc1C(O)C1=C2C=C[C@@H]3C[C@@]2(OC1=O)[C@H]1CCCCN31 (some centres not stated) | – | – | – | 7.01 µM | 11.1 µM | 38.4% | 14.9 µM | 21.9 µM | –
23 | N#Cc1ccc(C(O)C2=C3C=C[C@@H]4C[C@@]3(OC2=O)[C@H]2CCCCN42)cc1 (stereo in doubt; 4a-5-b) | – | 14.1 µM | 18.9 µM | – | – | – | – | – | 12.1 µM
24 | O=C1O[C@@]23C[C@@H](C=CC2=C1C(O)c1ccc(C(F)(F)F)cc1)N1CCCC[C@@H]13 (stereo in doubt; 4a-6) | – | – | – | – | – | 53.6% | – | – | –
25 | O=C1O[C@@]23C[C@@H](C=CC2=C1C(O)c1ccc(F)cc1)N1CCCC[C@@H]13 (stereo in doubt; 4a-2-b) | 5.09 µM | 10.1 µM | 19 µM | – | – | – | – | – | 12.7 µM
26 | N#Cc1ccc(C(O)C2=C3C=C[C@@H]4C[C@@]3(OC2=O)[C@H]2CCCCN42)cc1 (stereo in doubt; 4a-5) [listing 2 of 2 here] | – | – | – | 6.22 µM | 14.2 µM | – | 13 µM | 18.9 µM | –
27 | O=C1O[C@@]23C[C@@H](C=CC2=C1C(O)c1ccc(F)cc1)N1CCCC[C@@H]13 (stereo in doubt; 4a-2) [listing 2 of 2 here] | – | – | – | – | – | 49.8% | – | – | –
28 | O=C1O[C@@]23C[C@@H](C=CC2=C1C(O)c1ccc(Cl)cc1)N1CCCC[C@@H]13 (stereo in doubt; 4a-3) [listing 2 of 2 here] | – | – | – | – | – | 48.9% | – | – | –
29 | O=C1O[C@@]23C[C@@H](C=CC2=C1C(O)c1ccc(Br)cc1)N1CCCC[C@@H]13 (stereo in doubt; 4a-4) [listing 1 of 2 here] | – | – | – | – | – | 47.1% | – | – | –
30 | O=C1O[C@@]23C[C@@H](C=CC2=C1C(O)c1ccc(C(F)(F)F)cc1)N1CCCC[C@@H]13 (stereo in doubt; 4a-6-a) | 2.78 µM | 2.23 µM | 8.27 µM | – | – | – | – | – | 8.8 µM
31 | O=C1O[C@@]23C[C@@H](C=CC2=C1C(O)c1ccc(Br)cc1)N1CCCC[C@@H]13 (stereo in doubt; 4a-4) [listing 2 of 2 here] | – | – | – | 6.32 µM | 14.1 µM | – | 12.8 µM | 22.3 µM | –
